# Results collected from several papers.
# Target: Myotonin-protein kinase (DMPK, Homo sapiens, UniProt Q09013)
# Residues used in one study (Q09013 1-629): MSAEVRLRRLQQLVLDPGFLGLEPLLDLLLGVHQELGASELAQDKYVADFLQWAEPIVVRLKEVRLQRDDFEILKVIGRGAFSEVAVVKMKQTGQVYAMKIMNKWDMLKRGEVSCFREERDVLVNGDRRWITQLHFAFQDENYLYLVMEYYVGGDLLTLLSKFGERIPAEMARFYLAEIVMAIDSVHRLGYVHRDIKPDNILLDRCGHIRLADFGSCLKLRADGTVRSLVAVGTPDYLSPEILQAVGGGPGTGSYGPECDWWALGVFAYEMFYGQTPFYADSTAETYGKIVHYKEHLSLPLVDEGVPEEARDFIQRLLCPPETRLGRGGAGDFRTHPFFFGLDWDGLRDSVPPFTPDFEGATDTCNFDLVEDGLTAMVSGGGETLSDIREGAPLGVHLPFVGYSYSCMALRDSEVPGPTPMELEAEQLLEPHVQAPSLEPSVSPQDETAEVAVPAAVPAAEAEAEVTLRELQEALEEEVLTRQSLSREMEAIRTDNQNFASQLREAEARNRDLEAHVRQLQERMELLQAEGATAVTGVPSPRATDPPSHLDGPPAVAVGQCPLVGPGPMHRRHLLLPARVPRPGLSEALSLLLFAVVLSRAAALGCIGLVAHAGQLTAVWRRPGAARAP
Structure (SMILES),test,conditions,quantity,value
O=c1[nH]c2ccccc2n1C1CCN(Cc2ccc(-c3[nH]c4cc5ncnc5cc4nc3-c3ccccc3)cc2)CC1,cell-free assay,0.5 µM,remaining signal,98%
Cn1cc(-c2cc(F)cc(N3CCn4c(cc5c4CCCC5)C3=O)c2CO)cc(Nc2ccc(N3CCN(C4COC4)CC3)cn2)c1=O,"enzyme activity, inhibitor",0.1 µM,inhibition,-7%
C#Cc1n[nH]c2c(-c3cn([C@@H](C)c4ccccn4)c(=O)[nH]c3=O)cc(F)cc12,"enzyme activity, inhibitor",0.1 µM,inhibition,3.2%
Cn1cc(-c2cccc(N3CCc4c(sc5c4CC(C)(C)C5)C3=O)c2CO)cc(Nc2ccncn2)c1=O,"enzyme activity, inhibitor",1 µM,inhibition,-4%
Cc1nn(C)cc1-c1nc2c(N3CCN(Cc4ccc(Cl)cc4)CC3)c(Cl)cnc2[nH]1,"binding, competition with immobilised ligand",1 µM,remaining binding,100%
CC(C)(C)c1cc(C=C(C#N)C#N)cc(Br)c1O,"enzyme activity, inhibitor",0.5 µM,remaining activity,96.9%
C#Cc1n[nH]c2c(-c3cn([C@@H](C)c4ccccc4)c(=O)[nH]c3=O)cc(F)cc12,"enzyme activity, inhibitor",0.1 µM,inhibition,-4%
Cn1cncc1[C@](O)(COc1ccc(C#N)cc1-c1ccc(OC(F)(F)F)cc1)c1ccc(C#N)cc1,"cell-free assay, competition with immobilised ligand",1 µM,remaining binding,98%
Nc1ncc(-c2nc(N3CCOCC3)nc(N3CCOCC3)n2)c(C(F)F)n1,"binding, competition with immobilised ligand",10 µM,remaining binding,76%
COc1ncccc1-c1cnn2ccc(N3CCN(C(=O)OC(C)C)CC3)nc12,"binding, competition with immobilised ligand",1 µM,remaining binding,98%
